Activity calls are given as the source filed them. No cut-off for these calls is given here.
Assays:
Detroit 551 [1] = assay: Selectivity index, ratio of IC50 for human Detroit 551 cells to IC50 for human BT-483 cells; format: functional
[2] = molecular target: T1, DNA topoisomerase 1 (Homo sapiens) (UniProt P11387); assay: Inhibition of human topoisomerase 1 assessed as decrease in pBR322 mobility on agarose gel at 10 uM by electrophoresis
T1 sequence (whole entry): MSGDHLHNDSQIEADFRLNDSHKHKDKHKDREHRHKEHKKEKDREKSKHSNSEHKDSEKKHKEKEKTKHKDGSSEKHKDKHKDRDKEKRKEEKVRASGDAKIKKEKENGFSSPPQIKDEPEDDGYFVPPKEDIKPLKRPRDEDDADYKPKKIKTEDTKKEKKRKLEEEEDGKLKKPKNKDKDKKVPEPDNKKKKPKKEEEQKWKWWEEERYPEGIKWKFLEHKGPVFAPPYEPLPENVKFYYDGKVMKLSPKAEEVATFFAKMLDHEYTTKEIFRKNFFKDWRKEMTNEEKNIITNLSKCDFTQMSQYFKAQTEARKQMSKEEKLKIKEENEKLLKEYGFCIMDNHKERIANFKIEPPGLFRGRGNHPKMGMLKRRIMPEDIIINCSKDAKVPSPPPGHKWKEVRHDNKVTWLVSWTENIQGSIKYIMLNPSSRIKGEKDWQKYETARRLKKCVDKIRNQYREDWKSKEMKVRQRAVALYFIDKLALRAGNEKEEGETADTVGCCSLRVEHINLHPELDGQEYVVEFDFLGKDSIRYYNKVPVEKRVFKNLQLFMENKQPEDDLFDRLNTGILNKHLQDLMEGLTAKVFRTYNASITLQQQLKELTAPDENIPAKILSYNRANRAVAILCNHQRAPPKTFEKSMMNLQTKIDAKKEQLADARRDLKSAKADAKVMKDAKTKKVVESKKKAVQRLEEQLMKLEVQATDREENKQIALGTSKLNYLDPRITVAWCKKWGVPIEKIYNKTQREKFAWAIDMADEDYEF
Method in brief: (§1)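 Enzyme preincubated with compound before DNA addition; reaction run 30 min at 37 °C and stopped with SDS. Products resolved on 1% agarose, stained with ethidium bromide, quantified by densitometry.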

HeLa [3] = assay: Selectivity index, ratio of IC50 for human Detroit 551 cells to IC50 for human HeLa cells; format: functional
SAS [4] = assay: Selectivity index, ratio of IC50 for human Detroit 551 cells to IC50 for human SAS cells; format: functional
Detroit 551 [5] = assay: Selectivity index, ratio of IC50 for human Detroit 551 cells to IC50 for human SKHep cells; format: functional
[6] = Cytotoxicity against human BT-483 cells after 48 hrs by MTT assay; format: functional; conditions: BT-483, 48 h
Method in brief: (§2)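 Cells grown in DMEM with 10% FBS at 37 °C and 5% CO2, seeded at 5 × 10^3 per well and allowed 24 h before drug. Serial dilutions from DMSO stocks applied for 48 h. MTT (2 mg/mL in PBS) added for 2 h, formazan dissolved in DMSO, absorbance read at 570 nm. GI50 interpolated by linear regression from at least three points in the 20-80% range; three independent experiments.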

DNA topoisomerase 1 = molecular target: T2, DNA topoisomerase 1 (Homo sapiens, UniProt P11387); assay: Inhibition of human topoisomerase 1 assessed as decrease in pBR322 mobility on agarose gel by electrophoresis; method in brief: as §1
T2 sequence (P11387 whole entry): T1 sequence (whole entry)

Homo sapiens = species: Homo sapiens; assay: Inhibition of human topoisomerase 2 assessed as decrease in pBR322 mobility on agarose gel at 10 uM by electrophoresis; method in brief: as §1
Detroit 551 [7] = assay: Selectivity index, ratio of IC50 for human Detroit 551 cells to IC50 for human PC3 cells; format: functional
Nucleic Acid = assay: Binding affinity to pBR322; format: nucleic-acid assay; conditions: Escherichia coli
Detroit 551 [8] = assay: Selectivity index, ratio of IC50 for human Detroit 551 cells to IC50 for human A549 cells; format: functional
[9] = Cytotoxicity against human Detroit 551 cells after 48 hrs by MTT assay; format: cell-based; method in brief: as §2
HeLa [10] = assay: Cytotoxicity against human HeLa cells after 48 hrs by MTT assay; format: functional; method in brief: as §2
[11] = Inhibition of human topoisomerase 2 assessed as decrease in pBR322 mobility on agarose gel by electrophoresis; method in brief: as §1
A549 = assay: Cytotoxicity against human A549 cells after 48 hrs by MTT assay; format: functional; conditions: A549, 48 h; method in brief: as §2
[12] = Cytotoxicity against human SKHep cells after 48 hrs by MTT assay; format: functional; method in brief: as §2
SAS [13] = assay: Cytotoxicity against human SAS cells after 48 hrs by MTT assay; format: functional; method in brief: as §2
PC-3 = assay: Cytotoxicity against human PC3 cells after 48 hrs by MTT assay; format: functional; conditions: PC-3, 48 h; method in brief: as §2

Row | SMILES | RatioGI50 (Detroit 551 [1]) | inhibition [2] [%] | RatioGI50 (HeLa [3]) | RatioGI50 (SAS [4]) | RatioGI50 (Detroit 551 [5]) | GI50 [6] [µM] | IC50 (DNA topoisomerase 1) [µM] | inhibition (Homo sapiens) [%] | RatioGI50 (Detroit 551 [7]) | Activity (Nucleic Acid) | RatioGI50 (Detroit 551 [8]) | GI50 at 48 h [9] [µM] | GI50 (HeLa [10]; read-out: pGI50 (converted)) [µM] | IC50 [11] [µM] | GI50 (A549) [µM] | GI50 [12] [µM] | GI50 (SAS [13]) [µM] | GI50 (HeLa [10]; read-out: GI50) [µM] | GI50 (PC-3) [µM]
1 | COc1ccc2c(c1)/C(=N\OCCCN(C)C)c1c-2c(N2CCNCC2)nc2ccccc12 | 2.02 | 70 | 7.49 | 0.56 | 0.94 | 1.37 | 6.6 | 88 | 0.52 | Active | 7.29 | 2.77 | 0.372 | 4.05 | – | – | – | – | –
2 | COc1cccc2c1C(=O)c1c(O)c3c(c(O)c1C2=O)C[C@@](O)(C(=O)CO)C[C@@H]3O[C@H]1C[C@H](N)[C@H](O)[C@H](C)O1 [DOXORUBICIN] | – | 35 | – | – | – | – | – | 85 | – | – | – | – | – | 1.9 | – | – | – | – | –
3 | COc1ccc2c(c1)/C(=N\OCCN1CCCC1)c1c-2c(N2CCNCC2)nc2ccccc12 | 1.03 | 48 | 2.58 | 0.6 | 2.16 | 1.43 | 12.8 | 74 | 0.44 | Active | 4.63 | 1.47 | 0.575 | 6.44 | 0.5 | 0.68 | 2.43 | 0.57 | 3.37
4 | COc1ccc2c(c1)/C(=N\OCCN1CCOCC1)c1c-2c(N2CCNCC2)nc2ccccc12 | 0.69 | 40 | 3.33 | 0.38 | 2.65 | 3.75 | 13 | 100 | 0.4 | – | 1.18 | 2.6 | 0.776 | 5.97 | 2.2 | 0.98 | 6.93 | 0.78 | 6.47
5 | COc1ccc2c(c1)/C(=N\OCCN1CCOCC1)c1c-2c(O)nc2ccccc12 | – | 0 | – | – | – | 6.04 | > 100 | 0 | – | – | – | – | 5.01 | > 100 | > 30 | 10.4 | 16.5 | 5.02 | 13.6
6 | COc1ccc2c(c1)/C(=N\OCCN(C)C)c1c-2cnc2ccccc12 | 1.9 | 82 | 16.31 | 6.01 | 5.71 | 3.61 | 7.2 | 75 | 3.62 | Active | 5.27 | 6.85 | 0.417 | 6.7 | 1.3 | 1.2 | 1.14 | 0.42 | 1.89
7 | COc1ccc2c(c1)/C(=N\O)c1c-2c(N2CCNCC2)nc2ccccc12 | – | – | – | – | – | – | – | – | – | – | – | – | 2.34 | – | – | – | – | – | –
8 | COc1ccc2c(c1)/C(=N\OCCN1CCCCC1)c1c-2c(N2CCNCC2)nc2ccccc12 | 0.57 | 45 | 2.95 | 0.4 | 1.46 | 4.03 | 11.5 | 68 | 0.41 | Active | 2.64 | 2.3 | 0.776 | 8 | – | – | – | – | –
9 | COc1ccc2c(c1)/C(=N\OCCN1CCCCC1)c1c-2c(O)nc2ccccc12 | 4.72 | 0 | 8.93 | 1.39 | 1.75 | 1.59 | – | 0 | 1.31 | Active | 1.08 | – | 0.832 | > 100 | 6.95 | 4.28 | 5.39 | 0.84 | 5.74
10 | CC[C@@]1(O)C(=O)OCc2c1cc1n(c2=O)Cc2cc3ccccc3nc2-1 [CAMPTOTHECIN] | – | – | – | – | – | 1.03 | – | 0 | – | – | – | 0.99 | – | > 100 | – | – | – | 0.08 | –
11 | COc1ccc2c(c1)/C(=N\OCCN1CCOCC1)c1c-2cnc2ccccc12 | – | 0 | – | – | – | 10.2 | > 100 | 0 | – | – | – | – | 17 | > 100 | 28.2 | 20.8 | 15.7 | 16.9 | 7.81
12 | COc1ccc2c(c1)C(=O)c1c-2cnc2ccccc12 | – | 0 | – | – | – | > 30 | > 100 | 0 | – | – | – | – | 17.4 | > 100 | 13.5 | > 30 | > 30 | 17.2 | > 30
13 | COc1ccc2c(c1)/C(=N\OCCN(C)C)c1c-2c(N2CCNCC2)nc2ccccc12 | 2.47 | 56 | 2.96 | 0.43 | 0.9 | 1.1 | 8.5 | 75 | 0.59 | Active | 3.83 | 2.72 | 0.912 | 4.87 | – | – | – | – | –
14 | COc1ccc2c(c1)/C(=N\OCCCN(C)C)c1c-2c(=O)[nH]c2ccccc12 | – | – | – | – | – | – | > 100 | – | – | – | – | 2.09 | – | – | – | – | – | – | –
15 | COc1ccc2c(c1)/C(=N\OCCN1CCCCC1)c1c-2c(=O)[nH]c2ccccc12 | – | – | – | – | – | – | > 100 | – | – | – | – | 7.5 | – | – | – | – | – | – | –
16 | COc1ccc2c(c1)/C(=N\O)c1c-2cnc2ccccc12 | – | – | – | – | – | > 30 | – | – | – | – | – | – | 11.5 | – | > 30 | 8.42 | > 30 | 11.4 | > 30
17 | COc1ccc2c(c1)/C(=N\OCCCN(C)C)c1c-2c(O)nc2ccccc12 | 1.62 | 3 | 10.45 | 0.67 | 2.79 | 1.29 | – | 77 | 0.48 | Active | 3.32 | – | 0.2 | 7.14 | 0.63 | 0.75 | 3.1 | 0.2 | 4.35
18 | COc1ccc2c(c1)/C(=N\OCCCN(C)C)c1c-2cnc2ccccc12 | 3.71 | 5 | 3.11 | 0.57 | 3.22 | 0.93 | 40 | 75 | 0.61 | – | 1.89 | 3.45 | 1.12 | 13.2 | 1.83 | 1.07 | 6.1 | 1.11 | 5.65

— ChEMBL document CHEMBL1240482, “Synthesis and antiproliferative evaluation of certain indeno[1,2-c]quinoline derivatives. Part 2” (J Med Chem, 2010)
